From ChEMBL document CHEMBL4052816, “Development of Clickable Monophosphoryl Lipid A Derivatives toward Semisynthetic Conjugates with Tumor-Associated Carbohydrate Antigens” (J Med Chem, 2017)
Active and inactive are the calls of the source. The calls are words filed in the database; no cut-off is given here.

Experiments:
[1] = tested on: BMDM; experiment: Immunostimulatory activity in C57BL/6 mouse BMDM assessed as increase in MHC-class 2 production at 20 ug/ml after 6 to 72 hrs by flow cytometric method; format: functional, cell-based
How it was run: (§1)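 C57BL/6 BMDM (0.5 × 10^6/well) were stimulated with compound at 20 μg/mL for 6, 24, 48 and 72 h. Cells were then stained with phycoerythrin-conjugated anti-CD40, anti-CD80 or anti-CD86, plus allophycocyanin-conjugated anti-MHC class II. Isotype antibodies set nonspecific binding, and cells were analysed by flow cytometry. Three independent experiments were run.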

[2] = tested on: THP-1; experiment: Cytotoxicity against human THP1 cells assessed as decrease in cell viability at 0.1 to 20 ug/ml after 6 to 48 hrs by SRB assay; format: cell-based
How it was run: (§2)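 THP-1 cells and C57BL/6 wild-type bone marrow-derived macrophages were kept in RPMI with 10% FBS, penicillin and streptomycin at 37 °C and 5% CO2. BMDM medium also contained gentamycin. Cells were exposed to compound at 20, 10, 1 and 0.1 μg/mL, and viability was read with a colorimetric assay.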

[3] = tested on: BMDM; experiment: Immunostimulatory activity in C57BL/6 mouse BMDM assessed as increase in TNFalpha production at 20 ug/ml after 6 to 72 hrs by ELISA; format: functional, cell-based
How it was run: (§3)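 Bone marrow macrophages from wild-type C57BL/6 mice (0.5 × 10^6/well) were grown for 24 h, then given fresh medium containing compound at 20 μg/mL for 6, 24, 48 and 72 h. Three independent experiments were run, means ± SD.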

[4] = tested on: BMDM; experiment: Immunostimulatory activity in C57BL/6 mouse BMDM assessed as increase in IL-4 production at 20 ug/ml after 6 to 72 hrs by immunoassay; format: functional, cell-based; how it was run: as §3
[5] = tested on: BMDM; experiment: Immunostimulatory activity in C57BL/6 mouse BMDM assessed as increase in IL-5 production at 20 ug/ml after 6 to 72 hrs by immunoassay; format: functional, cell-based; how it was run: as §3
[6] = tested on: BMDM; experiment: Immunostimulatory activity in C57BL/6 mouse BMDM assessed as increase in IL-12 production at 20 ug/ml after 6 to 72 hrs by immunoassay; format: functional, cell-based; how it was run: as §3
[7] = tested on: BMDM; experiment: Immunostimulatory activity in C57BL/6 mouse BMDM assessed as increase in IL-6 production at 20 ug/ml after 6 to 72 hrs by ELISA; format: functional, cell-based; how it was run: as §3
[8] = tested on: THP-1; experiment: Immunostimulatory activity in human THP1 cells assessed as increase in IFN-gamma production at 20 ug/ml after 6 to 72 hrs by immunoassay; format: functional, cell-based
How it was run: (§4)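 THP-1 cells (0.5 × 10^6/well) were grown in RPMI/10% FBS for 24 h, then given fresh medium containing compound at 20 μg/mL for 6, 24, 48 and 72 h. Cell-free supernatants were assayed for IL-8 and IL-6 by ELISA, and for IL-10, IFN-γ and TNF-α by a human Th1/Th2 multiplex bead immunoassay. Results were pooled from three independent experiments, means ± SD.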

[9] = tested on: BMDM; experiment: Immunostimulatory activity in C57BL/6 mouse BMDM assessed as increase in CD86 production at 20 ug/ml after 6 to 72 hrs by flow cytometric method; format: functional, cell-based; how it was run: as §1
[10] = tested on: THP-1; experiment: Immunostimulatory activity in human THP1 cells assessed as increase in TNF-alpha production at 20 ug/ml after 6 to 72 hrs by immunoassay; format: functional, cell-based; how it was run: as §4
[11] = tested on: BMDM; experiment: Immunostimulatory activity in C57BL/6 mouse BMDM assessed as increase in IL-10 production at 20 ug/ml after 6 to 72 hrs by immunoassay; format: functional, cell-based; how it was run: as §3
[12] = tested on: BMDM; experiment: Immunostimulatory activity in C57BL/6 mouse BMDM assessed as increase in IL-2 production at 20 ug/ml after 6 to 72 hrs by immunoassay; format: functional, cell-based; how it was run: as §3
[13] = tested on: BMDM; experiment: Immunostimulatory activity in C57BL/6 mouse BMDM assessed as increase in IFN-gamma production at 20 ug/ml after 6 to 72 hrs by immunoassay; format: functional, cell-based; how it was run: as §3
[14] = tested on: THP-1; experiment: Immunostimulatory activity in human THP1 cells assessed as increase in IL-8 production at 20 ug/ml after 6 to 72 hrs by ELISA; format: functional, cell-based; how it was run: as §4
[15] = tested on: THP-1; experiment: Immunostimulatory activity in human THP1 cells assessed as increase in IL-10 production at 20 ug/ml after 6 to 72 hrs by immunoassay; format: functional, cell-based; how it was run: as §4
[16] = tested on: BMDM; experiment: Immunostimulatory activity in C57BL/6 mouse BMDM assessed as increase in GM-CSF production at 20 ug/ml after 6 to 72 hrs by immunoassay; format: functional, cell-based; how it was run: as §3
[17] = tested on: BMDM; experiment: Immunostimulatory activity in C57BL/6 mouse BMDM assessed as increase in CD80 production at 20 ug/ml after 6 to 72 hrs by flow cytometric method; format: functional, cell-based; how it was run: as §1
[18] = tested on: BMDM; experiment: Immunostimulatory activity in C57BL/6 mouse BMDM assessed as increase in CD40 production at 20 ug/ml after 6 to 72 hrs by flow cytometric method; format: functional, cell-based; how it was run: as §1
[19] = tested on: THP-1; experiment: Immunostimulatory activity in human THP1 cells assessed as increase in IL-6 production at 20 ug/ml after 6 to 72 hrs by ELISA; format: functional, cell-based; how it was run: as §4
[20] = Cytotoxicity against C57BL/6 mouse BMDM assessed as decrease in cell viability at 20 ug/ml after 6 to 48 hrs by SRB assay; format: cell-based; how it was run: as §2

| SMILES | Activity [1] | Activity [2] | Activity [3] | Activity [4] | Activity [5] | Activity [6] | Activity [7] | Activity [8] | Activity [9] | Activity [10] | Activity [11] | Activity [12] | Activity [13] | Activity [14] | Activity [15] | Activity [16] | Activity [17] | Activity [18] | Activity [19] | Activity [20] |
| --- | --- | --- | --- | --- | --- | --- | --- | --- | --- | --- | --- | --- | --- | --- | --- | --- | --- | --- | --- | --- |
| CCCCCCCCCCCCCC(=O)O[C@H](CCCCCCCCCCC)CC(=O)O[C@@H]1[C@@H](NC(=O)C[C@@H](CCCCCCCCCCC)OC(=O)CCCCCCCCCCC)[C@H](OC[C@H]2OC(O)[C@H](NC(=O)C[C@H](O)CCCCCCCCCCC)[C@@H](OC(=O)C[C@H](O)CCCCCCCCCCC)[C@@H]2O)O[C@H](C(=O)NCCCCCSCCCO[C@H]2O[C@H](CO)[C@H](O)[C@H](O[C@@H]3O[C@H](CO)[C@H](O)[C@H](O)[C@H]3O)[C@H]2NC(C)=O)[C@H]1OP(=O)(O)O (some centres undefined) | inactive | Non-Toxic | inactive | inactive | inactive | inactive | Active | Active | inactive | Active | inactive | inactive | inactive | Active | Active | inactive | inactive | inactive |  |  |
| CCCCCCCCCCCCCC(=O)O[C@H](CCCCCCCCCCC)CC(=O)O[C@@H]1[C@@H](NC(=O)C[C@@H](CCCCCCCCCCC)OC(=O)CCCCCCCCCCC)[C@H](OC[C@H]2OC(O)[C@H](NC(=O)C[C@H](O)CCCCCCCCCCC)[C@@H](OC(=O)C[C@H](O)CCCCCCCCCCC)[C@@H]2O)O[C@H](C(=O)O)[C@H]1OP(=O)(O)O (some centres undefined) | inactive | Non-Toxic | Active | inactive | inactive | inactive | Active | inactive | inactive | Active | inactive | inactive | inactive | Active | Active | inactive | inactive | inactive | Active |  |
| C=CCCCNC(=O)[C@H]1O[C@@H](OC[C@H]2OC(O)[C@H](NC(=O)C[C@H](O)CCCCCCCCCCC)[C@@H](OC(=O)C[C@H](O)CCCCCCCCCCC)[C@@H]2O)[C@H](NC(=O)C[C@@H](CCCCCCCCCCC)OC(=O)CCCCCCCCCCC)[C@@H](OC(=O)C[C@@H](CCCCCCCCCCC)OC(=O)CCCCCCCCCCCCC)[C@@H]1OP(=O)(O)O (some centres undefined) | inactive | Non-Toxic |  | inactive | inactive | inactive | Active | Active | inactive | Active | inactive | inactive | inactive | Active | Active | inactive | inactive | inactive | Active | Toxic |
| CCCCCCCCCCCCCC(=O)O[C@H](CCCCCCCCCCC)CC(=O)O[C@@H]1[C@@H](NC(=O)C[C@@H](CCCCCCCCCCC)OC(=O)CCCCCCCCCCC)[C@H](OC[C@H]2OC(O)[C@H](NC(=O)C[C@H](O)CCCCCCCCCCC)[C@@H](OC(=O)C[C@H](O)CCCCCCCCCCC)[C@@H]2O)O[C@H](C(=O)NCCCCCSCCCO[C@H]2O[C@H](CO)[C@H](O)[C@H](O)[C@H]2NC(C)=O)[C@H]1OP(=O)(O)O (some centres undefined) | inactive | Non-Toxic | Active | inactive | inactive | inactive |  | Active | inactive |  | inactive | inactive | inactive | Active | Active | inactive | inactive | inactive | Active | Toxic |
